From PubChem
Rev-RRE block: disrupts HIV-1 Rev binding to RRE RNA. P05866. Rev peptide-RRE RNA binding, FRET. inhibition, % at 8 µM. 0.79% of 97,000 active. AID 704;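 active means inhibition above the screen-wide mean plus 3 SD, cut at about 35% in these data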;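 further: 0% = median DMSO wells and 100% = median Neomycin B control wells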
Target sequence (P05866 whole entry, looked up): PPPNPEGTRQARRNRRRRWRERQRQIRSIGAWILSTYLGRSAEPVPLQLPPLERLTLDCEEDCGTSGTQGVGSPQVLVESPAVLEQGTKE
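Material: labelled RRE RNA duplex and labelled Rev peptide / Buffer or medium: HEPES pH 7.5 salt buffer with EDTA / Compound dosing: single point, 8 µM final nominal compound concentration / Benchmarks: DMSO low control, neomycin B high control / Timing: 5 min preincubation and 15 min binding, 25 °C / Technique: FRET fluorescence readout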
CYP2C19 act: activators of human cytochrome P450 2C19 | P33261 | recombinant CYP2C19, luciferin-H EGE luminescence; hits give high values; 0 = fully inhibited enzyme, 1 = untreated enzyme | activation factor at 5 µM | 96,000 tested, under 10 active | AID 1025;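 active means activation factor of at least 2 at 5 µM in the primary screen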;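 further: 0 = wells with 2.5 mM tranylcypromine and 1 = vehicle-only wells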
Target sequence (P33261 whole entry, looked up): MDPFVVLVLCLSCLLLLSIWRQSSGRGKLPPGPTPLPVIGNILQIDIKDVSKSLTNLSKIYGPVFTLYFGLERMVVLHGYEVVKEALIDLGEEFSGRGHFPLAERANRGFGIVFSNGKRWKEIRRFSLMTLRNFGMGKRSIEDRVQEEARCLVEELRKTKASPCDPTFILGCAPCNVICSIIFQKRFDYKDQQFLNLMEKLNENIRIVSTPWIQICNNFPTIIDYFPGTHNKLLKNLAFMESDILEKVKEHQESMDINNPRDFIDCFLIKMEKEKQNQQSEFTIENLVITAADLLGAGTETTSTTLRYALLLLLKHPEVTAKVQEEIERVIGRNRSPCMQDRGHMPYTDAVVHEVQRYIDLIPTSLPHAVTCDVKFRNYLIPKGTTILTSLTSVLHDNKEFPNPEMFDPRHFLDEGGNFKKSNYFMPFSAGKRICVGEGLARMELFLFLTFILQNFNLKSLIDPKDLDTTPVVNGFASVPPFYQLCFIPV
CYP2C9 activ: activators of human CYP2C9 | recombinant CYP2C9, luciferin-H conversion, luminescence; hits give high values; factor 1 = untreated enzyme, 0 = blocked | AID 1024 | P11712 | activation factor at 5 µM | 1.4% of 96,000 active;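 active means activation factor of 2 or more for CYP2C9 at a 5 µM dose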;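 further: 0 = sulfaphenazole-blocked wells and 1 = vehicle-only wells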
CYP2C9 inhib: human CYP2C9 inhibition; 20% of 96,000 active; AID 777; inhibition, % at 5 µM; P11712; CYP2C9 Supersomes, luciferin-H conversion, luminescence;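 active means blocking of liver enzyme CYP2C9 beyond about 50% at 5 µM, limit read from the data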
Cav32 inh: blocks human Cav3.2 T-type calcium channel; O95180; Cav3.2-expressing cells, Fluo-4 calcium fluorescence FDSS; hits give low values; B-score at 10 µM; 4% of 100,000 active; AID 449739;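 active means single-dose well whose peak fluorescence ratio is a statistical outlier from its plate by either plate-standardised score or position-corrected B-score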
CYP2C19 inh: blocks human cytochrome P450 2C19; P33261; CYP2C19 Supersomes, luciferin-H EGE luminescence, 30 min; inhibition, % at 5 µM; 21% of 96,000 active;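 active means CYP2C19 inhibition above a set limit at 5 µM in the primary screen, cut at about 50% in these data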;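 further: plate controls were negative control wells for no effect and 2.5 mM tranylcypromine positive control for full effect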
Starred values were filed as active, the others as inactive; nt = no result given; [ ] = dose if it differs, or a comment. Sampled rows, rich in hits. Any-hit rate of the full collection: about 27%.

SMILES	Rev-RRE block	CYP2C19 act	CYP2C9 activ	CYP2C9 inhib	Cav32 inh	CYP2C19 inh
Cc1nnc(SCC(=O)Nc2sc3c(c2C#N)CCCC3)[nH]c1=O	-6	1	0.2	79*	0.0058	-1
CCc1c(C)nc(SCC(=O)N2CCc3ccccc32)[nH]c1=O	0	0.9	0.9	9	0.072	8
COC(=O)c1sc(S(=O)(=O)NCc2cccs2)c(C(=O)OC)c1C	7	0.1	0.2	82*	-2.1	89*
COc1nc(NCc2ccco2)nc(NC2CCCCC2)n1	5	nt	nt	nt	-4*	nt
CCOC(=O)C1CCCN(C(=O)c2cc(Nc3ccc(OC)cc3OC)nc3ccccc23)C1 (stereo unspecified)	3	0.4	0	98*	-3.4	64*
CCCCCCNC(=O)Cc1nc2nc(C)cc(C)n2n1	7	1.1	1.2	-15	-3.2	-12
CC(C)CC(=O)Nc1ccc(Nc2ccccc2)cc1	-3	nt	nt	nt	-0.6	nt
CCOC(=O)CSc1ncnc2c1sc1nc(N3CCOCC3)c3c(c12)CCCC3	11	0.8	0.5	54*	-1.5	18
Cc1cccc(N2CC(C(=O)OCC(=O)c3ccc(OC(=O)c4cccs4)cc3)CC2=O)c1C (stereo unspecified)	-3	0.3	0.2	76*	-0.11	71*
COc1ccc(OC)c(S(=O)(=O)N2c3cc(F)ccc3CCC2C)c1 (stereo unspecified)	12	0.1	0.4	61*	-2.2	88*
COC(=O)C1N[C@@H]([C@@H](NC(=O)COc2ccccc2)C(=O)NC2CC2)SC1(C)C (stereo partly specified)	nt	nt	nt	nt	1	nt
Cc1ccc(Nc2nc(Cl)nc(N(C)C#N)n2)cc1	1	0.9	0.6	38	4*	12
CCCCNC(=O)Cc1c(O)c2ccccc2[nH]c1=O	7	0.8	0.8	18	0.36	16
Cc1ccc(Oc2nc3ccccc3n3c(C)nnc23)c(C)c1	2	0.9	0.9	14	-0.64	11
CCCNC(=O)c1ccccc1NS(=O)(=O)c1ccc2c(c1)OCCO2	9	0.6	2*	-104	0.64	44
O=C(N/N=C/c1ccc(Cl)cc1Cl)Nc1ccccc1	6	0.6	0.8	24	-2.2	35
Cn1ccnc1SCC(=O)NC1CCCCC1	12	0.1	1	-5	-0.067	92*
O=C(Nc1cnn(C23CC4CC(CC(C4)C2)C3)c1)c1cnn2c(C(F)(F)F)cc(-c3ccco3)nc12	7	0.4	0.2	78*	-3.6	65*
c1ccc(Cn2cc(CSc3ccccc3)nn2)cc1	nt	nt	nt	nt	-0.0058	nt
CCOc1cc(/C=N/NS(=O)(=O)c2ccccc2)ccc1OS(=O)(=O)c1ccc(C)cc1	2	0	0	100*	nt	99*
O=C(CN1CCN(Cc2ccc(F)cc2Cl)C1=O)NCCc1ccc(Cl)cc1	11	0.6	0.3	67*	-4.2	37
COc1ccc(NC(=S)N2CCN(C/C=C/c3ccccc3)CC2)cc1OC	-1	0.9	0.9	9	-1.3	9
C=CCn1c(SCn2nnc3ccccc3c2=O)nnc1C1CCCCC1	0	0	0.9	10	-0.34	98*
CCCC(=O)NCCSC	nt	1	1.1	-5	0.12	-5
COc1ccc(S(=O)(=O)n2nc(OCc3cccs3)cc2N)cc1	nt	nt	nt	nt	-1.2	nt
SMILES	Rev-RRE block	CYP2C19 act	CYP2C9 activ	CYP2C9 inhib	Cav32 inh	CYP2C19 inh
Cc1ccc(C(=O)/C=C/c2ccccc2)o1	80*	0.3	0.4	57*	0.12	69*
Cc1ccc2[nH]c3c(c2c1)CN(C(=O)CN(C)CC1OCCO1)CC3	15	0.8	1	-1	-0.47	23
COc1ccccc1NC(=O)NC(=O)N(C(C)C)S(C)(=O)=O	10	0.8	1.1	-8	-2.6	24
COc1ccc(-c2nnc(SCc3cc(C)ccc3C)n2N)cc1	7	0.4	1.2	-16	0.043	62*
O=c1[nH]cnc2c1cnn2Cc1ccccc1	2	0.8	0.9	9	-0.046	20
CC(C)NC(=O)c1cc(-n2cnnc2)ccc1Cl	12	1.1	1	-4	-0.04	-5
CCN(CC)c1cc2nc(C)n(Cc3ccccc3)c(=O)c2cc1NC(=O)C1CC1	14	nt	nt	nt	-2	nt
NC(=O)CC(NC(=O)c1ccccc1)c1ccc(NC2CCCCC2)c([N+](=O)[O-])c1 (stereo unspecified)	nt	nt	nt	nt	0.16	nt
O=C(c1ccco1)N1CCN(c2ccccc2F)CC1	9	0.9	1.2	-16	-0.06	14
COc1ccc2c(c1OC)C(C1c3c(cc4c(c3OC)OCO4)CCN1C)OC2=O (stereo unspecified)	1	nt	nt	nt	0.11	nt
O=C(CSc1ccc2nnc(-c3ccncc3)n2n1)Nc1ccc2c(c1)OCCO2	9	0.9	0.4	56*	-0.09	6
CCOC(=O)c1[nH]c(C)c(C(=O)NC2CCCC2)c1C	-2	0.5	0.6	35	-0.4	54*
Cc1ccc(-n2nnnc2-c2cnc(-c3cccnc3)nc2C(F)(F)F)cc1	5	0.5	0.4	60*	-1.4	48
COc1ccccc1NC(=O)CC1COc2ccccc2O1 (stereo unspecified)	7	0.4	1.2	-21	-0.45	64*
COC(=O)C1=C(C)N(C)C(C)=C(C(=O)OC)C1c1ccsc1	-4	0.3	0.1	91*	0.15	68*
N#Cc1c(NC(=O)COC(=O)C2CC3C=CC2C3)oc(-c2ccccc2)c1-c1ccccc1 (stereo unspecified)	-1	0.9	0.3	71*	-6*	13
O=C(O)c1ccc(CN2C(=O)c3ccccc3S2(=O)=O)cc1	1	1.1	1.1	-6	0.59	-10
O=S(=O)(c1ccc(Cl)nc1)N1CCN(Cc2ccc3c(c2)OCO3)CC1	-1	0.4	0.3	74*	-0.033	63*
NC(=O)NC(Cc1ccccc1)C(=O)NCC1(N2CCCCC2)CCCCC1 (stereo unspecified)	2	1.2	1.1	-5	0.15	-18
COc1ccc(C2C(C(C)=O)=C(O)C(=O)N2c2ccc(Br)cn2)cc1 (stereo unspecified)	0	1	0.9	8	-0.57	2
COc1ccccc1N1CCN(S(=O)(=O)c2ccc3c4c(cccc24)C(=O)N3)CC1	nt	0.7	0.8	16	-1.9	31
